Results published in ChEMBL document CHEMBL1155706, “Vertilecanins: new phenopicolinic acid analogues from Verticillium lecanii” (2001).
Active and inactive are the calls of the source. No cut-off for these calls is given here.

Legend:
Helicoverpa zea [1] = assay: Antiinsectan activity in Helicoverpa zea at 100 ppm; type: functional, organism-based
In short: (§1)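 Test material was mixed into the H. zea diet at the stated ppm level (100 or 1500 ppm). Activity was scored as the reduction in weight gain relative to controls.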

Bacillus subtilis = assay: Antibacterial activity against Bacillus subtilis ATCC 6051 at 100 ug/disk by standard disk diffusion assay; type: functional
In short: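 Standard paper-disk diffusion test with 100 μg loaded per disk against B. subtilis ATCC 6051. Read-out is the diameter of the inhibition zone in mm.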

Helicoverpa zea [2] = assay: Antiinsectan activity in Helicoverpa zea assessed as reduction in weight gain at 1500 ppm relative to control; type: functional; design: scale not given: the % may be the effect or the level left; in short: as §1

Row | Compound | Activity (Helicoverpa zea [1]) | zone of inhibition at 100 µg/disc (Bacillus subtilis; read-out: IZ) [mm] | Activity (Helicoverpa zea [2]) [%] | Activity (Bacillus subtilis)
1 | COC(=O)CNC(=O)c1ccc(C(=O)c2ccccc2)cn1 | inactive | – | – | –
2 | O=C(O)c1ccc([C@H](O)c2ccccc2)cn1 [VERTILECANIN A] | inactive | 8 | 49 | –
3 | O=C(O)/C=C/CCCCCCC(=O)O | inactive | – | – | –
4 | O=C(O)CCCCCC/C=C/CO | inactive | – | – | inactive
5 | O=C(O)CNC(=O)c1ccc([C@H](O)c2ccccc2)cn1 | inactive | – | – | inactive
6 | COC(=O)CNC(=O)c1ccc([C@H](O)c2ccccc2)cn1 | inactive | – | – | –
7 | COC(=O)c1ccc([C@H](O)c2ccccc2)cn1 | inactive | – | – | –
